STAT3 act: increases IL-6 driven STAT3 reporter signal; U3A cells, IL-6 STAT3-luciferase reporter, luminescence; 100% = signal with IL-6 EC80 alone; activation (% of control), % at 5.6 µM; actives 0.91% (n = 190,000);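 active means activation above the screen-wide mean of compound activation plus 3 SD, cut at about 130% in these data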
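Material: STAT1-lacking human U3A cells, STAT3 luciferase reporter | Benchmarks: IL-6-only wells as 100% reference | Probe or stimulus: IL-6 (33 ng/mL) | Timing: Compound 1 h, then IL-6 6 h at 37 °C | Detection: Luminescence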
NF-kB neuron act: compounds increasing NF-kB expression in human neuronal cells. NF-kB reporter expression; active compounds read high. fold change at 12.5 µM. actives 1.6% (n = 190,000). AID 1239; in the data active means fold change above about 3.3
STAT1 act: STAT1 signaling activation; NIH 3T3 STAT1-luciferase reporter, IFN-gamma, luminescence; 100% = IFN-gamma alone, no compound; activation (% of control), % at 5.5 µM; actives 2.6% (n = 200,000);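 active means activation above the screen-wide mean activation plus 3 SD, cut at about 130% in these data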
STAT3 blocker: reduces IL-6 driven STAT3 reporter signal; U3A cells, IL-6 STAT3-luciferase reporter, luminescence; host cell line lacks STAT1; inhibition, % at 5.5 µM; actives 0.89% (n = 190,000);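 active means inhibition above the mean inhibition across all screened compounds plus 3 SD, cut at about 44% in these data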
STAT1 blocker: reduces IFN-gamma driven STAT1 reporter signal; NIH 3T3 STAT1-luciferase reporter, luminescence; actives 0.35% (n = 200,000); inhibition, % at 5.5 µM;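 active means inhibition above a set limit, the mean inhibition across all tested compounds plus 3 SD, cut at about 34% in these data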
APP 5'UTR act: APP 5'UTR luciferase reporter activation; activation, % at 2 µM; AID 1276; SH-SY5Y APP 5'UTR luciferase reporter, luminescence; zero percent = DMSO vehicle wells; actives 1% (n = 190,000);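 active means activation above a set limit, based on mean plus 3 SD of controls, cut at about 140% in these data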
STAT1 activ conf: STAT1 activation, confirmation assay; NIH 3T3 STAT1-luciferase reporter, IFN-gamma potentiation, luminescence; 100% = IFN-gamma EC80 alone, no compound; activation (% of control), % at 5.7 µM; AID 1262; actives 97% (n = 1,200); shares compounds with STAT1 act;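 active means activation above a set limit carried over from the earlier primary STAT1 screen, cut at about 140% in these data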
NFkB act: activates NF-kappaB, counter-screen to STAT1 activators; AID 1306; shares compounds with STAT1 act; actives 43% (n = 1,200); HEK293T NF-kB luciferase reporter, TNF-alpha stimulated, luminescence; 100% = TNF-alpha with vehicle only; activation (% of control), % at 5.7 µM;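 active means activation above the mean of solvent-only control wells plus 3 SD, set per campaign, cut at about 130% in these data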;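 further: TNF-alpha given at a submaximal dose yielding about 80% of full reporter signal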
STAT3 act 2: counter-screen for STAT1 activators: human STAT3 activation. shares compounds with STAT1 act. U3A cells STAT3-luciferase reporter, IL-6, luminescence; cells lack STAT1; 100 = IL-6 alone, no compound effect. activation (% of control), % at 5.7 µM. actives 46% (n = 1,200). AID 1316;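 active means activation above the solvent-only control well mean plus 3 SD, set per plate batch, cut at about 110% in these data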;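 further: higher means more STAT3 reporter activation so hits are non-selective activators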
Numbers stand for hits; - = inactive; . = not tested or not shown. This is a sample that favours compounds with a hit; in the whole collection about 4.9% have one here.

SMILES | STAT3 act | NF-kB neuron act | STAT1 act | STAT3 blocker | STAT1 blocker | APP 5'UTR act | STAT1 activ conf | NFkB act | STAT3 act 2
CC(=O)c1ccc(NC(=O)CSc2nnc(Cn3cnc4ccccc43)o2)cc1 | - | - | - | - | - | - | . | . | .
CN(C)CCSc1nnc(-c2ccccc2)o1 | - | - | - | - | - | - | . | . | .
Cc1ccc(NC(=O)CSc2nnc3n2CCCCC3)cc1 | - | - | - | - | - | - | . | . | .
COC(=O)c1c(-c2ccccc2)csc1NC(=O)c1ccco1 | - | - | 173.9 | - | - | - | 194.5 | 135.5 | -
Cn1c(SCC(=O)Nc2ccccc2[N+](=O)[O-])nnc1C(F)(F)F | - | - | - | - | - | - | . | . | .
COc1ccc2c(c1)Cc1sc(NC(=O)c3ccco3)nc1-2 | - | 3.85 | 188.9 | - | - | 186.1 | 199.0 | 147.4 | -
